# From PubChem BioAssay AID743238 (Broad Institute, 2013)
# In all, about 360,000 compounds went through this assay and about 200 (0.056%) were called active. The full list was thinned out, with actives kept by preference. Values without a mark were called inactive.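 How the source made its calls: active means mean normalized replicate activation at least 10% and every replicate at or above 10%; inconclusive means only one of the two criteria met; inactive means mean below 10% and not all replicates reach 10%.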
# Assay: Xi reactivation inducers in mouse fibroblasts – imaging, XiGFP fibroblasts, GFP high-content imaging, set 2, primary screen (AID 743238);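 further: 0% = median of on-plate neutral control wells and 100% = ellipticine 6 µM median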
# Settings: % GFP-positive cells imaging, 3 d, at 7.58 µM, hits give high values, cells co-treated with 5-aza-dC sensitizer, scaled so ellipticine positive control = 100%
# Summary of the method: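 Material: SV40-immortalized XiGFP fibroblast cells, line 68-5-11 | Buffer or medium: DMEM containing 5-aza-dC | Dosing: One concentration, pinned | Times: 3 d treatment, 15 min room-temperature fixation | Controls: Ellipticine 6 µM positive control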
row,Structure (SMILES),activation
1,COc1ccc(NC(=O)N(C)C[C@H]2Oc3c(NC(=O)Nc4cccc5ccccc45)cccc3C(=O)N([C@@H](C)CO)C[C@H]2C)cc1,-0.612%
2,COCC(=O)Nc1ccc2c(c1)C(=O)N(C)[C@@H]1CC[C@H](CC(=O)NCC3CC3)O[C@H]1CO2,0.286%
3,Cc1noc(C)c1NC(=O)Nc1ccc2c(c1)C(=O)N([C@H](C)CO)C[C@@H](C)[C@H](CN(C)C(=O)Nc1cccc3ccccc13)OCCCC[C@@H](C)O2,0.305%
4,CCc1nc2ccc(C(=O)N3CCN(c4cccc(Cl)c4)CC3)cc2nc1CC,0.143%
5,CC(C)C#Cc1cnc2c(c1)C(=O)N([C@@H](C)CO)C[C@@H](C)[C@H](CN(C)C(=O)CCN1CCCCC1)O2,0.409%
6,C[C@H](CO)N1C[C@H](C)[C@H](CN(C)C(=O)c2ccncc2)Oc2cc(C#CC3(O)CCCC3)ccc2S1(=O)=O,0.469%
7,CCOC(=O)c1sc2nc(CSc3ccccc3)[nH]c(=O)c2c1C,21.4% (active)
8,CCC(=O)Nc1ccc2c(c1)C(=O)N(C)C[C@@H](OC)[C@@H](C)CN(C(=O)CN(C)C)[C@@H](C)CO2,0.206%
9,CCOC(=O)c1sc2nc(C)nc(SCC(N)=O)c2c1C,-0.02%
10,COc1ccc2c3c(n(C)c2c1)[C@H](CO)NCC31CN(S(=O)(=O)c2cccc(C)c2)C1,0.887%
11,O=C(NC1CCCC1)N1CC(=O)N2[C@H](C1)[C@H](c1ccc(/C=C/c3ccccc3)cc1)[C@@H]2CO,0.335%
12,COc1ccc2c3c([nH]c2c1)[C@@H](CO)N(C(=O)c1ccccc1)CC31CCN(C(=O)Nc2cccc(F)c2)CC1,0.295%
13,O=S(=O)(NC1CC1)c1ccc2c3c(cccc13)CC2,0.001%
14,CC(C)NC(=O)N1[C@H](C#N)[C@@H](c2ccc(-c3ccc(F)cc3)cc2)[C@H]1CO,0.054%
15,Cc1c(/C=N\NC(=O)c2cc3ccccc3o2)c2ccccc2n1C,16.6% (active)
16,C[C@H]1CN([C@@H](C)CO)C(=O)c2cc(-c3ccccc3)cnc2O[C@H]1CN(C)C(=O)C1CCOCC1,-0.251%
17,C=C(C)C[C@H]1CCn2cc(nn2)COCCNC1=O,0.348%
18,CCS(=O)(=O)N1CC(=O)N2[C@H](C1)[C@@H](c1ccc(C#Cc3ccc(F)cc3)cc1)[C@@H]2CO,0.458%
19,COc1cc(CN2CC3(CN(S(=O)(=O)c4cccs4)C3)c3c(n(C)c4cc(OC)ccc34)[C@H]2CO)cc(OC)c1,0.325%
20,COc1ccc2c3c(n(C)c2c1)[C@@H](CO)N(Cc1ccccc1F)CC31CCN(C(=O)C2CCOCC2)CC1,-0.019%
21,COc1ccc2c(c1)c(C(=O)N/N=C/c1cccs1)c(C)n2C,0.148%
22,O=C(Nc1ccccc1F)N[C@@H]1CC[C@H](CCNC(=O)C2CC2)O[C@@H]1CO,0.587%

row,Structure (SMILES),activation
1,COc1ccccc1NC(=O)N1CC(=O)N2[C@H](CO)[C@@H](c3ccc(C#Cc4ccc(F)cc4)cc3)[C@H]2C1,-0.0395%
2,O=C(C[C@@H]1CC[C@@H]2[C@H](COC[C@H](O)CN2C(=O)C2CC2)O1)NCc1ccncc1,0.085%
3,CCC(=O)Nc1ccc2c(c1)C(=O)N(C)C[C@H](OC)[C@H](C)CN(C(=O)c1ccccc1F)[C@@H](C)CO2,0.375%
4,O=C(C[C@H]1C=C[C@@H](NC(=O)CC2CC2)[C@H](CO)O1)NCc1ccc(-c2ccccc2)cc1,0.158%
5,C[C@@H]1CCCCO[C@@H](CN(C)S(=O)(=O)c2cn(C)cn2)[C@@H](C)CN([C@@H](C)CO)C(=O)c2cc(NC(=O)NC3CCCCC3)ccc2O1,0.153%
6,C[C@H]1CN([C@@H](C)CO)C(=O)c2cc(Br)cnc2O[C@H]1CN(C)Cc1cccc(F)c1,0.497%
7,C[C@H](O)C#Cc1cnc2c(c1)C(=O)N([C@@H](C)CO)C[C@H](C)[C@@H](CN(C)C(=O)c1ccccc1)O2,-0.975%
8,CO[C@H]1CN(C)C(=O)c2cc(NC(=O)C3CC3)ccc2OC[C@@H](C)NC[C@H]1C,0.168%
9,O=C(C[C@@H]1C[C@H]2c3cc(NC(=O)Nc4ccccc4F)ccc3O[C@H]2[C@@H](CO)O1)NC1CCCCC1,-0.047%
10,CC(C)NC(=O)N(C)C[C@@H]1Oc2c(cccc2N(C)C)C(=O)N([C@H](C)CO)C[C@@H]1C,0.155%
11,O=C(c1ccncc1)N1CC(=O)N2[C@H](C1)[C@@H](c1ccc(C#CCC3CCCC3)cc1)[C@@H]2CO,0.192%
12,CSc1nnc(SCc2nc3sc(C(=O)O)c(C)c3c(=O)[nH]2)s1,0.212%
13,N#C/C(=C/c1ccc(N2CCCCC2)o1)C(=O)NCCc1c[nH]c2ccccc12,119% (active)
14,Cc1ccc(NC(=O)c2cc([N+](=O)[O-])ccc2Cl)c(O)c1,0.0305%
15,CN1CCN(C(=O)C[C@@H]2CC[C@@H]3[C@H](COC[C@H](O)CN3CC3CCOCC3)O2)CC1,0.0745%
16,COc1ccc(S(=O)(=O)Nc2ccc3c(c2)C(=O)N([C@@H](C)CO)C[C@H](C)[C@@H](CN(C)C(=O)c2ccccc2)OCCCC[C@H](C)O3)cc1,0.072%
17,C#Cc1cc(N2CCN(C(=O)c3ccoc3)CC2)n2nc(-c3cccc(Cl)c3)cc2n1,34% (active)
18,CO[C@H]1CN(C)C(=O)c2ccc(NC(=O)C3CCC3)cc2OC[C@H](C)NC[C@@H]1C,0.146%
19,C[C@H]1CCCCO[C@H](CN(C)C(=O)Nc2ccc(F)cc2)[C@@H](C)CN([C@@H](C)CO)C(=O)c2cc(NC(=O)CCC(F)(F)F)ccc2O1,-0.105%
20,CNC(=O)C[C@H]1CC[C@@H]2[C@H](COc3ccc(NC(=O)Nc4cccc(F)c4)cc3C(=O)N2C)O1,0.022%
21,C[C@@H]1CN([C@H](C)CO)C(=O)c2cccc(NS(C)(=O)=O)c2O[C@@H]1CN(C)S(=O)(=O)c1cccs1,-1.35%
22,O=C(NCCc1c[nH]c2ccccc12)c1cc2ccccc2oc1=O,-0.0325%

row,Structure (SMILES),activation
1,Cc1ccccc1-c1ccc([C@H]2[C@@H](CO)N3C(=O)CN(C(=O)c4ccncc4)C[C@@H]23)cc1,-0.015%
2,O=C(C[C@H]1C[C@H]2c3cc(NC(=O)Nc4ccc(C(F)(F)F)cc4)ccc3O[C@H]2[C@@H](CO)O1)NCc1cccnc1,0.387%
3,O=C(N[C@@H]1CC[C@H](CCn2cc(C3CC3)nn2)O[C@H]1CO)c1cccnc1,-0.107%
4,C[C@@H]1CCCCO[C@H](CN(C)Cc2ccc3c(c2)OCO3)[C@H](C)CN([C@@H](C)CO)C(=O)c2cc(NS(=O)(=O)c3cccs3)ccc2O1,-0.019%
5,C[C@H]1CN([C@@H](C)CO)C(=O)c2ccccc2-c2ccccc2CO[C@H]1CN(C)Cc1ccc(-c2ccccc2)cc1,0.132%
6,N#C[C@@H]1[C@H](c2ccccc2-c2cccc(F)c2)[C@@H](CO)N1C(=O)C1CCCC1,0.007%
7,CO[C@@H]1CN(C)C(=O)c2cc(NC(=O)C3CCCC3)ccc2OC[C@@H](C)N(C(=O)Nc2ccc(C(F)(F)F)cc2)C[C@H]1C,0.0025%
8,CCCNC(=O)NC[C@H]1[C@H](c2ccc(C3=CCCCC3)cc2)[C@H](CO)N1C(C)=O,-0.0205%
9,CN1C(=O)c2cc(NC(=O)c3ccc(Cl)cc3)ccc2OC[C@H]2O[C@H](CC(=O)O)CC[C@H]21,0.521%
10,CCCN(C)C[C@@H]1Oc2ncc(C#Cc3ccccc3)cc2C(=O)N([C@H](C)CO)C[C@@H]1C,-0.009%
11,C[C@@H]1CCCCO[C@H](CN(C)C(=O)Nc2cccc3ccccc23)[C@@H](C)CN([C@@H](C)CO)C(=O)c2cc(NC(=O)Nc3ccc(F)cc3)ccc2O1,-0.01%
12,C[C@@H]1CN([C@H](C)CO)C(=O)Cc2cc(NC(=O)Nc3ccc4c(c3)OCO4)ccc2O[C@@H]1CN(C)C(=O)Nc1ccccc1,-0.384%
13,C[C@H]1CN([C@@H](C)CO)C(=O)CCCn2cc(nn2)CO[C@H]1CN(C)C(=O)Nc1ccc(F)cc1,-0.396%
14,C[C@@H](NC(=O)C[C@@H]1C[C@@H]2c3cc(NC(=O)c4cccnc4)ccc3O[C@@H]2[C@H](CO)O1)c1ccccc1,-0.0445%
15,C[C@H]1CN([C@@H](C)CO)C(=O)c2cc(C3=CCCC3)cnc2O[C@H]1CN(C)Cc1ccccc1C(=O)O,-0.072%
16,C[C@H]1CCCCO[C@@H](CN(C)C(=O)Nc2ccccc2)[C@@H](C)CN([C@@H](C)CO)C(=O)c2cc(NC(=O)CCC(F)(F)F)ccc2O1,0.045%
17,O=C(C[C@@H]1CC[C@@H](NS(=O)(=O)c2ccc(F)cc2)[C@H](CO)O1)NCc1ccc(Cl)c(Cl)c1,0.0265%
18,C[C@@H]1CN([C@H](C)CO)C(=O)c2cc(-c3ccccc3F)cnc2O[C@H]1CN(C)C(=O)CN(C)C,3.17%
19,C[C@H]1CN([C@@H](C)CO)C(=O)c2cccc(NC(=O)CCCCCC(=O)Nc3ccccc3N)c2O[C@@H]1CN(C)C(=O)NC1CCCCC1,-1.38%
20,C/C=C/c1ccccc1[C@H]1[C@@H](C#N)N(c2nc(CC)cs2)[C@@H]1CO,-0.0085%
21,COc1cccc(S(=O)(=O)N[C@H]2C=C[C@H](CC(=O)NC3Cc4ccccc4C3)O[C@H]2CO)c1,0.645%
